Data published in ChEMBL document CHEMBL1143387, “Synthesis of 18F-labelled 2-(4'-fluorophenyl)-1,3-benzothiazole and evaluation as amyloid imaging agent in comparison with [11C]PIB” (Bioorg Med Chem Lett, 2009).

Legend:
[1] = Biodistribution in NMRI mouse urine at 3.7 MBq/mL after 2 mins by gamma counter; assay type: ADME, organism-based; settings: in vivo
Summary of the method: (§1)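 Male NMRI mice (30–40 g), anaesthetised by ip Hypnorm (0.1 ml), given 0.1 ml diluted tracer via tail vein (ethanol ≤10%, THF ≤0.02%). Killed by decapitation at 2 or 60 min pi, n = 4 per time point. Blood and organs dissected and weighed, radioactivity gamma-counted with background correction. Reported as % ID or % ID/g; total blood activity assumes blood mass 7% of body mass.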

Cerebellum [2] = assay: Biodistribution in NMRI mouse cerebellum assessed per gram of tissue at 3.7 MBq/mL after 60 mins by gamma counter; assay type: ADME, organism-based; settings: in vivo, 1 h; summary of the method: as §1
[3] = Biodistribution in NMRI mouse cerebrum assessed per gram of tissue at 3.7 MBq/mL after 60 mins by gamma counter; assay type: ADME, organism-based; settings: in vivo, 1 h; summary of the method: as §1
Intestine = assay: Biodistribution in NMRI mouse intestine at 3.7 MBq/mL after 2 mins by gamma counter; assay type: ADME, organism-based; settings: in vivo; summary of the method: as §1
Blood [4] = assay: Biodistribution in NMRI mouse blood assessed per gram of tissue at 3.7 MBq/mL after 60 mins by gamma counter; assay type: ADME, organism-based; settings: in vivo, 1 h; summary of the method: as §1
Cerebellum [5] = assay: Biodistribution in NMRI mouse cerebellum at 3.7 MBq/mL after 2 mins by gamma counter; assay type: ADME, organism-based; settings: in vivo; summary of the method: as §1
[6] = Biodistribution in NMRI mouse liver/gallbladder at 3.7 MBq/mL after 2 mins by gamma counter; assay type: ADME, organism-based; settings: in vivo; summary of the method: as §1
Liver [7] = assay: Biodistribution in NMRI mouse liver assessed per gram of tissue at 3.7 MBq/mL after 60 mins by gamma counter; assay type: ADME, organism-based; settings: in vivo, 1 h; summary of the method: as §1
Blood [8] = assay: Biodistribution in NMRI mouse blood assessed per gram of tissue at 3.7 MBq/mL after 2 mins by gamma counter; assay type: ADME, organism-based; settings: in vivo; summary of the method: as §1
[9] = Biodistribution in NMRI mouse urine at 3.7 MBq/mL after 60 mins by gamma counter; assay type: ADME, organism-based; settings: in vivo, 1 h; summary of the method: as §1
[10] = Biodistribution in NMRI mouse cerebrum assessed per gram of tissue at 3.7 MBq/mL after 2 mins by gamma counter; assay type: ADME, organism-based; settings: in vivo; summary of the method: as §1
Lung [11] = assay: Biodistribution in NMRI mouse lungs at 3.7 MBq/mL after 60 mins by gamma counter; assay type: ADME, organism-based; settings: in vivo, 1 h; summary of the method: as §1
Kidney [12] = assay: Biodistribution in NMRI mouse kidneys at 3.7 MBq/mL after 2 mins by gamma counter; assay type: ADME, organism-based; settings: in vivo; summary of the method: as §1
Kidney [13] = assay: Biodistribution in NMRI mouse kidneys at 3.7 MBq/mL after 60 mins by gamma counter; assay type: ADME, organism-based; settings: in vivo, 1 h; summary of the method: as §1
Liver [14] = assay: Biodistribution in NMRI mouse liver at 3.7 MBq/mL after 2 mins by gamma counter; assay type: ADME, organism-based; settings: in vivo; summary of the method: as §1
Liver [15] = assay: Biodistribution in NMRI mouse liver at 3.7 MBq/mL after 60 mins by gamma counter; assay type: ADME, organism-based; settings: in vivo, 1 h; summary of the method: as §1
Cerebellum [16] = assay: Biodistribution in NMRI mouse cerebellum assessed per gram of tissue at 3.7 MBq/mL after 2 mins by gamma counter; assay type: ADME, organism-based; settings: in vivo; summary of the method: as §1
Lung [17] = assay: Biodistribution in NMRI mouse lungs at 3.7 MBq/mL after 2 mins by gamma counter; assay type: ADME, organism-based; settings: in vivo; summary of the method: as §1
[18] = Partition coefficient, log P at pH 7.4; assay type: physicochemical; settings: octanol/water
Blood [19] = assay: Biodistribution in NMRI mouse blood at 3.7 MBq/mL after 2 mins by gamma counter; assay type: ADME, organism-based; settings: in vivo; summary of the method: as §1
[20] = Biodistribution in NMRI mouse cerebrum at 3.7 MBq/mL after 2 mins by gamma counter; assay type: ADME, organism-based; settings: in vivo; summary of the method: as §1
[21] = Biodistribution in NMRI mouse liver/gallbladder at 3.7 MBq/mL after 60 mins by gamma counter; assay type: ADME, organism-based; settings: in vivo, 1 h; summary of the method: as §1
Kidney [22] = assay: Biodistribution in NMRI mouse kidneys assessed per gram of tissue at 3.7 MBq/mL after 2 mins by gamma counter; assay type: ADME, organism-based; settings: in vivo; summary of the method: as §1
Liver [23] = assay: Biodistribution in NMRI mouse liver assessed per gram of tissue at 3.7 MBq/mL after 2 mins by gamma counter; assay type: ADME, organism-based; settings: in vivo; summary of the method: as §1
Kidney [24] = assay: Biodistribution in NMRI mouse kidneys assessed per gram of tissue at 3.7 MBq/mL after 60 mins by gamma counter; assay type: ADME, organism-based; settings: in vivo, 1 h; summary of the method: as §1
[25] = Biodistribution in NMRI mouse cerebrum at 3.7 MBq/mL after 60 mins by gamma counter; assay type: ADME, organism-based; settings: in vivo, 1 h; summary of the method: as §1
Cerebellum [26] = assay: Biodistribution in NMRI mouse cerebellum at 3.7 MBq/mL after 60 mins by gamma counter; assay type: ADME, organism-based; settings: in vivo, 1 h; summary of the method: as §1
Lung [27] = assay: Biodistribution in NMRI mouse lungs assessed per gram of tissue at 3.7 MBq/mL after 60 mins by gamma counter; assay type: ADME, organism-based; settings: in vivo, 1 h; summary of the method: as §1
Lung [28] = assay: Biodistribution in NMRI mouse lungs assessed per gram of tissue at 3.7 MBq/mL after 2 mins by gamma counter; assay type: ADME, organism-based; settings: in vivo; summary of the method: as §1
Blood [29] = assay: Biodistribution in NMRI mouse blood at 3.7 MBq/mL after 60 mins by gamma counter; assay type: ADME, organism-based; settings: in vivo, 1 h; summary of the method: as §1

Molecule `[18F]c1ccc(-c2nc3ccccc3s2)cc1` has an Activity [1] of 0.6 %ID, an Activity (Cerebellum [2]) of 0.21 % ID/g and an Activity [3] of 0.21 % ID/g. It also gave an Activity (Intestine) of 8.5 %ID, an Activity (Blood [4]) of 0.6 % ID/g and an Activity (Cerebellum [5]) of 0.33 %ID. It also gave an Activity [6] of 30.3 %ID, an Activity (Liver [7]) of 5.3 % ID/g and an Activity (Blood [8]) of 2.9 % ID/g. It also gave an Activity [9] of 15.5 %ID, an Activity [10] of 3.2 % ID/g and an Activity (Lung [11]) of 0.4 %ID. The Activity (Kidney [12]) was 11.4 %ID, the Activity (Kidney [13]) was 5.9 %ID and the Activity (Liver [14]) was 21.8 %ID. The Activity (Liver [15]) was 11.7 %ID, the Activity (Cerebellum [16]) was 3.35 % ID/g and the Activity (Lung [17]) was 3.9 %ID. The logD [18] was 2.86, the Activity (Blood [19]) was 7.8 %ID and the Activity [20] was 1.03 %ID. The Activity [21] was 49.4 %ID, the Activity (Kidney [22]) was 17.9 % ID/g and the Activity (Liver [23]) was 10.2 % ID/g. It also gave an Activity (Kidney [24]) of 8.2 % ID/g, an Activity [25] of 0.07 %ID and an Activity (Cerebellum [26]) of 0.02 %ID. The Activity (Lung [27]) was 1.5 % ID/g, the Activity (Lung [28]) was 13.8 % ID/g and the Activity (Blood [29]) was 1.8 %ID.
